# In the library only some 2.3% were active in any assay of this set; here they are far more common.
# TAAR1 ag: human TAAR1 agonists, primary screen, Fluo-8 calcium fluorescence, CHO RD-HGA16 cells; Trace amine-associated receptor 1 (Homo sapiens), Q96RJ0; vehicle wells 0%, saturating PEA agonist 100%; activation, % at 3 µM; 0.99% of 360,000 active; AID 624467, 2012;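 active = activation above the mean activation of all test compounds in the run plus 3 SD, cut at about 38% in these data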
#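 Test system: RD-HGA16 (CHO) cells co-expressing Gα16 and hTAAR1; dosing: one-point dosing at 3 µM (nominal); timing: 17-24 h seeding, 75 min 37 °C dye, 30 min RT; signal: kinetic Fluo-8 calcium fluorescence; read-out basis: % activation relative to PEA EC100 response; controls: DMSO and PEA EC100; replicates: n 1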
# OXTR ag: human OXTR agonists, primary screen, fluorescence, CHO-OTR cells, Fluo-8 calcium; Fluo-8 calcium fluorescence; normalized: DMSO 0%, oxytocin 100%; activation, % at 3 µM; 0.32% of 320,000 active;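 active = activation above the mean of all tested compounds plus 3 SD, cutoff set per screening run, cut at about 20% in these data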;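 note: peak over basal fluorescence ratio from a 100 s FLIPR kinetic read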
# V1R ag counter: agonists of human V1a receptor, primary screen, counter-screen for OXTR agonist project, fluorescence, CHO-V1R cells. Vasopressin V1a receptor (Homo sapiens), P37288. Fluo-8 calcium fluorescence, agonist mode; 0% DMSO, 100% 3 nM vasopressin. activation, % at 3 µM. 0.25% of 320,000 active. AID 2797, 2010;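 active = activation above the mean activation of all tested compounds plus 3 SD, per screening run, cut at about 20% in these data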;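 note: signal is peak over basal fluorescence ratio across a 100 second FLIPR read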
# Target sequence (P37288 whole entry, looked up): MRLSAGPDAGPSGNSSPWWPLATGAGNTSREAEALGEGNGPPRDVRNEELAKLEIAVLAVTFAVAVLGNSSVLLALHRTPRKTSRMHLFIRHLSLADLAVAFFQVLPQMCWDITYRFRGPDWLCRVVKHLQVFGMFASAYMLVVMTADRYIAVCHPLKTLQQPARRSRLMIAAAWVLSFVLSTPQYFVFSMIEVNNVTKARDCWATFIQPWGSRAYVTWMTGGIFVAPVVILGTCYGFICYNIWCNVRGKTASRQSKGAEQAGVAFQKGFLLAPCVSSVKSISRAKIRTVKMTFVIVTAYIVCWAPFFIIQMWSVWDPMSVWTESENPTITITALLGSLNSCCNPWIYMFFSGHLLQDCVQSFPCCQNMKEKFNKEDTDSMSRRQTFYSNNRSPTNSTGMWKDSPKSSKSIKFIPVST
# OXTR potentiate: human OXTR potentiators, primary screen, fluorescence, CHO-OTR cells, Fluo-8 calcium; Fluo-8 calcium fluorescence, potentiator mode; 0% = oxytocin EC15, 100% = EC100; activation, % at 3 µM; 0.061% of 320,000 active; AID 2445, 2010;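 active = activation above that plate's cutoff, the mean activation of tested compounds plus 3 SD, cut at about 6.6% in these data, passing the limit was not always enough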;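 note: 100% uses oxytocin at 75 nM as the full agonist control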
#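 Material: CHO-OTR cells, human receptor; compound dosing: single dose, 3.0 µM nominal final compound concentration; schedule: 6 min compound pre-incubation at room temperature, 100 s kinetic read; measured by: kinetic Fluo-8 calcium fluorescence; read-out basis: % activation vs EC15 and EC100 oxytocin; controls: EC15 oxytocin alone as 0%, 75 nM oxytocin as 100%; replicates: singlicate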
# TAAR1 antag: human TAAR1 antagonists, primary screen, Fluo-8 calcium fluorescence, CHO RD-HGA16 cells. antagonist. inhibition, % at 3 µM. 1.5% of 360,000 active. AID 624466, 2012;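 active = inhibition above a per-plate cutoff, the mean inhibition of test compounds on that plate plus 3 SD, cut at about 49% in these data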;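 note: 0% = DMSO plus EC80 beta-PEA response and 100% = DMSO alone without agonist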
#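 System: CHO RD-HGA16 cells bearing hTAAR1. Reagent: EC80 β-phenethylamine stimulus. Schedule: seeding 17-24 h prior, 75-min 37 °C, 30-min RT dye loading. Signal: Fluo-8 intracellular calcium dye fluorescence, real-time kinetic reads. Read-out: % inhibition from peak post-agonist over basal fluorescence ratio. Benchmarks: vehicle wells and EC80 agonist wells. Replicates: n of 1.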
# * = called active by the depositor; . = no result given.
SMILES,TAAR1 ag,OXTR ag,V1R ag counter,OXTR potentiate,TAAR1 antag
CCCCCc1c(CC)ncn1CCc1ccccc1OC,48*,.,.,.,53*
CC(C)(C)C(=O)NC(=S)NNC(=O)c1ccncc1,1,0,0,8,14
CCN(CC(=O)NCc1cccs1)C(=O)COc1ccc(C(N)=O)cc1,0,2,1,6,-3
COc1ccc(C(=O)CSc2nc3ccccc3n2CC(=O)c2ccccc2)cc1,19,3,2,-10,59*
COc1ccccc1CN(Cc1nc2ccccc2c(=O)[nH]1)C(=O)Nc1cccc(C)c1,3,-1,0,-7,32
CC(C)(C)OC(=O)C[C@@H]1C/C=C\C[C@@H](CC(=O)NCCO)C(=O)N[C@H](Cc2ccccc2)COC1=O,3,1,1,-5,-5
O=C(C[n+]1cc(-c2ccccc2)n2c1CCC2)Nc1nc(-c2ccccc2)cs1,1,-1,0,-4,-14
COc1cccc(-c2cnc3c(NC(C)=O)cc(-c4cccc(NS(C)(=O)=O)c4)cn23)c1,7,.,.,.,50*
CC(C)(C)S(=O)N1C[C@H]2CC(=O)C=C2[C@@H]1CCO (stereo partly drawn),3,.,.,.,-14
Cc1ccc(S(=O)(=O)NC(=O)Nc2ccc(C)cn2)cc1,-1,0,0,-4,-9
O=C(NCc1ccc(F)cc1)c1ccc(N2CCc3ccccc32)c([N+](=O)[O-])c1,0,1,3,-12,52*
CC(C)(CC(=O)N1CCN(c2ccc(Cl)cc2)CC1)CC1=NS(=O)(=O)c2ccccc2N1,34,10,12,-26,64*
CCC1CCCCN1S(=O)(=O)c1ccc(NC(=O)c2nc(S(C)(=O)=O)ncc2Cl)cc1 (stereo not drawn),6,-2,-1,-7,56*
CCOc1ccccc1CNC(=O)CCNS(=O)(=O)c1ccc2[nH]c(=O)oc2c1,0,-1,0,1,-2
O=C(C1CCN(S(=O)(=O)c2cccc3cccnc23)CC1)N1CCCC1,2,1,0,-5,1
O=C(COC(=O)c1cc(=O)[nH]c2ccc(Br)cc12)c1ccccc1,41*,-3,-1,0,26
CC(=O)Nc1ccc(S(=O)(=O)N(Cc2cccnc2)Cc2cc3ccccc3[nH]c2=O)cc1,12,3,5,-7,61*
Cc1cc(C(F)(F)F)nc(SCCN2CCCCC2)c1C#N,1,-1,0,3,-2
Cc1ccccc1S(=O)(=O)NC(=O)C1(C)CCN1C(=O)C/C=C/c1ccccc1 (stereo not drawn),0,.,.,.,-8
Cn1cccc1/C=C(\C#N)C(N)=S,17,0,1,0,-10
S=C1NCN(CCc2ccccc2)CN1Cc1ccccc1,33,1,3,3,-32
CCCCNc1c(-c2cccc(-c3ccc(OC)cc3)c2)nc2ccc(C)cn12,12,-3,0,-9,81*
COc1ccc(O)c(/C=N/n2c(-c3ccco3)csc2=Nc2cccnc2)c1,4,0,1,-6,49*
COC(=O)C1=C(C)N(Cc2ccc(Br)cc2)C(=S)NC1c1ccccc1 (stereo not drawn),0,.,.,.,10
Cc1cc(OC(F)F)ccc1NC(=S)NCCc1ccccc1,39*,3,5,-12,-19

# Screening data deposited in PubChem by The Scripps Research Institute Molecular Screening Center.
